Test results as given in publication PMC10868414 (Pharmaceutical Biology, 2024).

Columns and labels:
[1] = SDS at 1.0% w/w mixed in diet; ref Elder [1983]; cited from earlier work
[2] = Elimination of andrographolide in urine and feces; assay type: in vivo, beagle dogs
Procedure, shortened: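 Male beagles (2.0–2.5 y, 10–15 kg; n = 4/group), fasted 10 h with water, caged singly; oral capsules equivalent to 3 mg/kg andrographolide, single dose and daily for 7 days. Urine centrifuged; feces mixed 50:50 w/v with methanol. Samples hydrolysed with β-glucuronidase solution (1,000 U/mL, pH 6.8, 37 °C, 30 min), methanol-precipitated with digoxin internal standard, LC-MS/MS (triple quadrupole); mean ± SD.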

[3] = Lipinski's Rule of Five criterion; ref Lipinski et al. [2001]; cited from earlier work
[4] = poor water solubility and high permeability; ref Lee et al. [2019]; cited from earlier work

For `CCCCCCCCCCCCOS(=O)(=O)[O-].[Na+]` [SDS, Sodium dodecyl sulfate], the “Abnormalities in long-term study” value [1] is listed as “did not result in any abnormalities”.
In the case of `C=C1CC[C@@H]2[C@](C)(CO)[C@H](O)CC[C@@]2(C)[C@@H]1C/C=C1/C(=O)OC[C@H]1O` [andrographolide, Andrographolide], the dose excreted ([2]; beagle, dog, urine, po, 3 mg/kg) is given as 0.1 to 1%, the “Feces excretion of andrographolide” value ([2]; of the administered dose, after oral administration of A. paniculata formulations) is given as “less than 0.4%” and the logP value [3] is given as “lower than 5”. For the same compound, the “Biopharmaceutics Classification System (BCS) category” value [4] was “BCS class II”.
